The source of these data is ChEMBL document CHEMBL4732034, “Amino alcohol acrylonitriles as broad spectrum and tumour selective cytotoxic agents” (RSC Med Chem, 2021).

Molecules are shown by their SMILES.

Data set [1] deals with T1, Aryl hydrocarbon receptor (Homo sapiens, UniProt P35869).
T1 sequence (P35869 whole entry): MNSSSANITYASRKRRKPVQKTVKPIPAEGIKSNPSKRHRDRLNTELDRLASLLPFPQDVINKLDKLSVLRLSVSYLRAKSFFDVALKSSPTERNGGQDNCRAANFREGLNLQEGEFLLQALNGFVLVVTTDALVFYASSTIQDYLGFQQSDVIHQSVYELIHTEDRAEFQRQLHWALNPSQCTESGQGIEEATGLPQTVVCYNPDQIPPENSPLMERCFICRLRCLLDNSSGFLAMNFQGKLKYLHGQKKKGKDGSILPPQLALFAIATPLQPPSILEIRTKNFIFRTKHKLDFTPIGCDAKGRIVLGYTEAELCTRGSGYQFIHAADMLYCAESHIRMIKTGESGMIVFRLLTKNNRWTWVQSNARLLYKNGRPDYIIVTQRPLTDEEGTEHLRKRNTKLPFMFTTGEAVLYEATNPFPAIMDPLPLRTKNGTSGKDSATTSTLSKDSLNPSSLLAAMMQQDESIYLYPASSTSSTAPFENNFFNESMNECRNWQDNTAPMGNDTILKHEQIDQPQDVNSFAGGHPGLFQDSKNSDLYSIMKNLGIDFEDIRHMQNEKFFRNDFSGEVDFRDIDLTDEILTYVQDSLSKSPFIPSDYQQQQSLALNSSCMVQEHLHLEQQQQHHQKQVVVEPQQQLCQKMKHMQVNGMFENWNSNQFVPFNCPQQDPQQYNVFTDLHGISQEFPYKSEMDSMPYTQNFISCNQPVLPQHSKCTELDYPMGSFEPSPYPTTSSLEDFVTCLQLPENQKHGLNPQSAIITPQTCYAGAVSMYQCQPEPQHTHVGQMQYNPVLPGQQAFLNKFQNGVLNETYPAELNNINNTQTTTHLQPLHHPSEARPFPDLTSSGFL
Description: Activation of AhR in human HT29-Lucia cells expressing secreted Lucia luciferase reporter gene assessed as increase in receptor transactivation by measuring fold increase in reporter activity at 5 uM measured after 48 hrs by luciferase reporter gene assay relative to control. Format: cell-based. Particulars: HT-29, human, read-out: FC. Summed up:
(§1)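 HT29-Lucia cells (stable secreted Lucia luciferase reporter under a minimal promoter with the human CYP1A1 regulatory sequence, six DREs) were grown without antibiotics for 24 h before compound addition. At 24 and 48 h, supernatant was read by luminescence with QUANTI-Luc. Assays were run twice, and values are fold-change versus DMSO-treated cells. FICZ and CH223191 (5 μM) were included as controls.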
(Reporter assays use an easily measured gene product as a stand-in for the process of interest.)

The target of data set [2] is T1, Aryl hydrocarbon receptor. Description: Activation of AhR in human HT29-Lucia cells expressing secreted Lucia luciferase reporter gene assessed as increase in receptor transactivation by measuring fold increase in reporter activity at 5 uM measured after 24 hrs by luciferase reporter gene assay relative to control. Particulars: HT-29, human, read-out: FC. Format: cell-based. A digest of the protocol: as §1

The subject of another data set is DU-145. Nature of the data set: Cytotoxicity against human DU-145 cells assessed as growth inhibition measured after 72 hrs by SRB assay. It is filed as functional. Summed up: (§2)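 Cancer lines were kept in DMEM with 10% FBS and glutamine at 37 °C, 5% CO2, and seeded at 2500–4000 cells per well in duplicate. Compound (from 40 mM DMSO stocks) was added 24 h after plating and left for 72 h. Cells were TCA-fixed, stained with SRB and read at 540 nm. GI50 came from an eight-point dose-response, using the change from day-0 optical density, with three to four independent replicates.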
In general terms: In SRB staining, fixed cells bind dye roughly in proportion to their protein.

A further data set concerns A2780. Description: Cytotoxicity against human A2780 cells assessed as growth inhibition measured after 72 hrs by SRB assay. It is filed as functional. Summed up: as §2
The nature of data set [3]: Cytotoxicity against human MCF10A cells assessed as growth inhibition measured after 72 hrs by SRB assay. Format: cell-based, MCF-10A.
Data set [4] in a line: Selectivity index, ratio of GI50 for human MCF10A cells to GI50 for human MDA-MB-468 cells by SRB assay. Particulars: MCF10A cells versus MDA-MB-468 cells, read-out: RatioGI50. Format: toxicity. Summed up: (§3)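 Fold selectivity is the MCF10A GI50 divided by the cancer-line GI50. Each GI50 is from the 72 h SRB assay: eight-point dose-response, day-0 optical density baseline, three to four separate replicates.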

Another data set has as its system BE(2)-C. Nature of the data set: Cytotoxicity against human BE2C cells assessed as growth inhibition measured after 72 hrs by SRB assay. It is filed as functional. Summed up: as §2
A further data set deals with NCI-H460. Nature of the data set: Cytotoxicity against human H460 cells assessed as growth inhibition measured after 72 hrs by SRB assay. Format: functional. A digest of the protocol:
as §2

Another data set concerns MCF7. Nature of the data set: Cytotoxicity against human MCF-7 cells assessed as growth inhibition measured after 72 hrs by SRB assay. Format: functional. Summed up: as §2
The subject of a further data set is U-87 MG. Nature of the data set: Cytotoxicity against human U87 cells assessed as growth inhibition measured after 72 hrs by SRB assay. Format: functional, U-87MG ATCC. A digest of the protocol:
as §2

Data set [5] has as its target T1, Aryl hydrocarbon receptor. Nature of the data set: Activation of AhR in human HT29-Lucia cells expressing secreted Lucia luciferase reporter gene assessed as increase in receptor transactivation by measuring fold increase in reporter activity at 25 uM measured after 24 hrs by luciferase reporter gene assay relative to control. It is filed as cell-based. Particulars: HT-29, human, read-out: FC. A digest of the protocol: as §1

In another data set the test system is T47D. Description: Cytotoxicity against human T47D cells assessed as growth inhibition measured after 72 hrs by SRB assay. Format: functional. Summed up:
as §2

A further data set relates to MDA-MB-468. Description: Cytotoxicity against human MDA-MB-468 cells assessed as growth inhibition measured after 72 hrs by SRB assay. Format: functional. A digest of the protocol:
as §2

Data set [6] is described as follows: Selectivity index, ratio of GI50 for human MCF10A cells to GI50 for human T47D cells by SRB assay. Format: toxicity. Particulars: MCF10A cells versus T47D cells, read-out: RatioGI50. A digest of the protocol: as §3
For another data set, the target named is T2, CYP1A1 (Homo sapiens, UniProt P35869).
T2 sequence (P35869 whole entry): T1 sequence (P35869 whole entry)
Description: Activation of AhR in human MDA-MB-468 cells assessed as fold increase in CYP1A1 mRNA expression at 5 uM measured after 8 hrs by qPCR assay relative to control. It is filed as cell-based. Particulars: read-out: FC. Summed up:
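MDA-MB-468 cells were exposed for 8 h, then total RNA was extracted. CYP1A1 was quantified by qPCR with β2M as reference: 95 °C for 5 min, then 40 cycles of 95 °C for 5 s and 60 °C for 10 s. Fold change was calculated by the comparative Ct method.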
In general terms: In qPCR the cycle at which signal appears reflects the starting amount.

Data set [7] addresses T1, Aryl hydrocarbon receptor. Description: Activation of AhR in human HT29-Lucia cells expressing secreted Lucia luciferase reporter gene assessed as increase in receptor transactivation by measuring fold increase in reporter activity at 25 uM measured after 48 hrs by luciferase reporter gene assay relative to control. It is filed as cell-based. Particulars: HT-29, human, read-out: FC. A digest of the protocol:
as §1

Another data set has as its system MIA PaCa-2. Description: Cytotoxicity against human MIA cells assessed as growth inhibition measured after 72 hrs by SRB assay. Format: functional. A digest of the protocol: as §2
For a further data set, the system named is HT-29. Description: Cytotoxicity against human HT29 cells assessed as growth inhibition measured after 72 hrs by SRB assay. Format: functional. A digest of the protocol: as §2
A short description of data set [8]: Selectivity index, ratio of GI50 for human MCF10A cells to GI50 for human MCF-7 cells by SRB assay. Format: toxicity. Particulars: MCF10A cells versus MCF-7 cells, read-out: RatioGI50. A digest of the protocol:
as §3

A short description of data set [9]: Cytotoxicity against human SJG2 cells assessed as growth inhibition measured after 72 hrs by SRB assay. Format: functional. Particulars: SJ-G2. A digest of the protocol: as §2
Another data set deals with A-431. Description: Cytotoxicity against human A431 cells assessed as growth inhibition measured after 72 hrs by SRB assay. Format: functional. A digest of the protocol:
as §2

The nature of data set [10]: Selectivity index, ratio of GI50 for human MCF10A cells to GI50 for human A2780 cells by SRB assay. Particulars: MCF10A cells versus A2780 cells, read-out: RatioGI50. Format: toxicity. Summed up: as §3
A short description of data set [11]: Selectivity index, ratio of GI50 for human MCF10A cells to GI50 for human H460 cells by SRB assay. Format: toxicity. Particulars: MCF10A cells versus H460 cells, read-out: RatioGI50. A digest of the protocol: as §3

With `Cc1ccccc1/N=N/c1ccc(NC(=O)c2ccnn2C)c(C)c1`, the fold induction at 5 µM in [1] was determined as 0.59; in data set [2] it was 0.69.
With `O=Cc1c2[nH]c3ccccc3c2cc2[nH]c3ccccc3c12`, the fold induction at 5 µM was determined as 4.82 in [1] and 2.85 in data set [2].
Usually GI50 stands for the concentration that inhibits growth by half. `N#C/C(=C\c1ccc(OCC(O)CN2CCN(c3ccc(C#N)cc3)CC2)cc1)c1ccc(Cl)c(Cl)c1` (racemic): the GI50 in the data set on DU-145 was 17 µM; in the data set with A2780, 15 µM; with BE(2)-C, 31 µM; in the data set on NCI-H460, more than 50 µM; with MCF7, 5.8 µM; in the data set on U-87 MG, more than 50 µM. Besides, the GI50 is 2.3 µM with T47D; 6 µM in the data set on MDA-MB-468; more than 50 µM in the data set on MIA PaCa-2; 50 µM in the data set with HT-29; more than 50 µM in [9]; 20 µM in the data set with A-431. Moreover, in data set [3], the GI50 at 72 h worked out at 47 µM. For the same compound, the selectivity ratio in [4] turned out to be 7.8; in data set [6], 20; in [8] it was 8.1. The figures for the fold induction at 25 µM in [5] and in [7] were 1.69 and 1.84, respectively. Further, the fold induction at 8 h, 5 µM on CYP1A1 turned out to be 7.6.
On to `CC(=O)N1CCN(CC(O)COc2ccc(/C=C(\C#N)c3ccc(Cl)c(Cl)c3)cc2)CC1` (racemic), for which the GI50 is 15 µM with DU-145; 6.9 µM in the data set with A2780; 11 µM in the data set on BE(2)-C; 14 µM in the data set on NCI-H460; 5.3 µM in the data set on MCF7; 21 µM in the data set with U-87 MG. For the same compound, the GI50 in the data set on T47D is 6.8 µM; in the data set on MDA-MB-468 it was 5.9 µM; in the data set on MIA PaCa-2, 16 µM; in the data set on HT-29, 8.6 µM; in data set [9] it was 13 µM; in the data set with A-431 it was 10 µM. For the same compound, the GI50 at 72 h in [3] amounted to 16 µM. Moreover, the selectivity ratio was 2.7 in data set [4], 2.3 in [6] and 3 in data set [8].
On to `N#C/C(=C\c1ccc(OCC(O)CN2CCN(c3ccc(Br)cc3)CC2)cc1)c1ccc(Cl)c(Cl)c1` (racemic), for which the GI50 is 31 µM in the data set with DU-145; 14 µM in the data set on A2780; 40 µM in the data set with BE(2)-C; more than 50 µM with NCI-H460; 24 µM in the data set on MCF7; more than 50 µM with U-87 MG. Further, the GI50 in the data set on MIA PaCa-2 was 57 µM; in the data set with HT-29, 16 µM; in data set [9] it was 21 µM; in the data set with A-431, more than 50 µM. In addition, the GI50 at 72 h in data set [3] came out at 49 µM. In addition, the selectivity ratio in data set [10] worked out at 3.5.
As to `N#C/C(=C\c1ccc(OCC(O)CN2CCN(c3ccccc3F)CC2)cc1)c1ccc(Cl)c(Cl)c1` (racemic), the GI50 in the data set on DU-145 worked out at 18 µM; with A2780 it was 17 µM; in the data set on BE(2)-C, 21 µM; with NCI-H460, 1.6 µM; with MCF7, 11 µM; in the data set with U-87 MG, 20 µM. The GI50 in the data set with MIA PaCa-2 turned out to be 24 µM; in the data set on HT-29, 5.4 µM; in data set [9], 18 µM; in the data set with A-431, 14 µM. Also, the GI50 at 72 h in data set [3] came out at 15 µM. Also, in [11], the selectivity ratio was found to be 9.3.
